From ChEMBL document CHEMBL1136605, “Synthesis and biological activities of novel beta-carbolines as PDE5 inhibitors” (Bioorg Med Chem Lett, 2003)

Experiments:
[1] = biological target: T1, cGMP-specific 3',5'-cyclic phosphodiesterase (Homo sapiens, UniProt O76074); test: Inhibition of PDE5 (Phosphodiesterase) from human corpus cavernosum
Procedure, shortened: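 Enzyme was PDE5 from human corpus cavernosum. Compounds were serially diluted in 100% DMSO and added to assay buffer at 2% DMSO final. […] Ki was derived, with IC50 instead for a few compounds. Values are means of three experiments.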

[2] = biological target: T1, cGMP-specific 3',5'-cyclic phosphodiesterase; test: Inhibitory activity against PDE5 from human corpus cavernosum
Homo sapiens = species: Homo sapiens; test: Relative inhibition of PDE6 from human retinal cone and PDE5 from human corpus cavernosum
Procedure, shortened: (§1)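 Ratio of inhibition of a second human PDE to that of PDE5 from corpus cavernosum. PDE2 was from corpus cavernosum and PDE6 from retinal cone. Compounds were diluted in DMSO to 2% DMSO final. Ki was determined for each enzyme.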

[3] = biological target: Phosphodiesterase 2 and 5 (PDE2 and PDE5) (Homo sapiens) (UniProt O76074+O00408); test: Relative inhibition of PDE2 and PDE5 from human corpus cavernosum; format: protein assay; procedure, shortened: as §1
Canis familiaris = test: In vivo increased intracavernosal pressure in dogs after intravenous dose; format: functional, Canis lupus familiaris
Procedure, shortened: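 Ascending intravenous doses given at 40-min intervals after control responses were established. Intracavernosal pressure (ICP) was evoked 15 min after each dose by pelvic nerve electrical stimulation at the same setting. Effect was taken as the ICP area under the curve at each stimulation minus the control-response AUC.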

Row | SMILES | Ki [2] [nM] | other results
1 | O=C(c1ccc(-c2ccc(Cl)cc2[N+](=O)[O-])o1)N1CCc2c([nH]c3ccccc23)[C@@H]1c1ccc2c(c1)OCO2 | – | IC50 [1]: > 10000 nM
2 | Nc1cccc(-c2ccc(C(=O)N3CCc4c([nH]c5ccccc45)C3c3ccc4c(c3)OCO4)o2)c1 (stereo not given) | 179 | –
3 | O=C(c1ccc(-c2cccc([N+](=O)[O-])c2)o1)N1CCc2c(sc3ccccc23)C1c1ccc2c(c1)OCO2 (stereo not given) | > 5000 | –
4 | O=C(c1ccc(-c2ccccc2[N+](=O)[O-])o1)N1CCc2c([nH]c3ccccc23)C1c1ccc2c(c1)OCO2 (stereo not given) | 219 | –
5 | O=C(c1ccc(-c2ccc([N+](=O)[O-])cc2)o1)N1CCc2c([nH]c3ccccc23)C1c1ccc2c(c1)OCO2 (stereo not given) | 77.5 | –
6 | Cc1ncc(-c2cnc(N3CCc4c([nH]c5ccccc45)C3c3ccc4c(c3)CCO4)nc2)n1C (stereo not given) | – | Selectivity (Homo sapiens): 187; Selectivity [3]: > 4000
7 | COc1ccc(-c2cnc(N3CC(=O)c4c([nH]c5ccccc45)C3c3ccc4c(c3)OCO4)nc2)cc1OC (stereo not given) | – | Selectivity (Homo sapiens): 4; Selectivity [3]: 23000
8 | CC(=O)Nc1ccc(-c2ccc(C(=O)N3CCc4c([nH]c5ccccc45)C3c3ccc4c(c3)OCO4)o2)cc1 (stereo not given) | 64.2 | –
9 | FC(F)(F)c1cccc(-c2ccc(CN3CCc4c([nH]c5ccccc45)C3c3ccc4c(c3)OCO4)o2)c1 (stereo not given) | 850 | –
10 | COc1ccc(-c2cnc(N3CC(=O)c4c([nH]c5ccccc45)C3c3ccc4c(c3)OCO4)nc2)cc1 (stereo not given) | 18 | ED50 (Canis familiaris): 0.173 mg/kg
11 | Oc1ccc(-c2cnc(N3CCc4c([nH]c5ccccc45)C3c3ccc4c(c3)CCO4)nc2)cc1 (stereo not given) | 154 | –
12 | CS(=O)(=O)c1ccc(-c2cnc(N3CCc4c([nH]c5ccccc45)C3c3ccc4c(c3)OCO4)nc2)c([N+](=O)[O-])c1 (stereo not given) | 132 | –
13 | COc1ccc(-c2cnc(N3CCc4c([nH]c5ccccc45)C3c3ccc4c(c3)OCO4)nc2)cc1 (stereo in doubt; 8a) | 246 | –
14 | c1ccc2c3c([nH]c2c1)C(c1ccc2c(c1)CCO2)N(c1ncc(-c2ccc(OCCN4CCCC4)cc2)cn1)CC3 (stereo not given) | > 1000 | –
15 | COc1ccc(-c2cnc(N3CC(O)c4c([nH]c5ccccc45)C3c3ccc4c(c3)OCO4)nc2)cc1OC (stereo not given) | > 100 | –
16 | O=C(c1ccc(-c2ccc(Cl)cc2[N+](=O)[O-])o1)N1CCc2c([nH]c3ccccc23)C1c1ccc2c(c1)OCO2 (stereo not given) | – | IC50 [1]: 105 nM
17 | O=C(c1ccc(-c2ccccc2)o1)N1CCc2c([nH]c3ccccc23)C1c1ccc2c(c1)OCO2 (stereo not given) | – | IC50 [1]: 750 nM

Row | SMILES | Ki [2] [nM] | other results
18 | COc1ccc(-c2cnc(N3CCc4c([nH]c5ccccc45)C3c3ccc4c(c3)OCO4)nc2)cc1 (stereo in doubt; 15a) | 246 | –
19 | CCCc1nn(C)c2c(=O)[nH]c(-c3cc(S(=O)(=O)N4CCN(C)CC4)ccc3OCC)nc12 | – | ED50 (Canis familiaris): 0.0051 mg/kg
20 | O=C(O)CCCC(=O)Nc1cccc(-c2ccc(C(=O)N3CCc4c([nH]c5ccccc45)C3c3ccc4c(c3)OCO4)o2)c1 (stereo not given) | – | IC50 [1]: 95 nM
21 | Clc1ccc(-c2cnc(N3CCc4c([nH]c5ccccc45)C3c3ccc4c(c3)OCO4)nc2)cc1 (stereo not given) | 126 | –
22 | O=C(c1ccc(-c2ccccn2)o1)N1CCc2c([nH]c3ccccc23)C1c1ccc2c(c1)CCO2 (stereo not given) | 32.3 | Selectivity (Homo sapiens): 32; Selectivity [3]: 308
23 | CC(=O)Nc1cccc(-c2ccc(C(=O)N3CCc4c([nH]c5ccccc45)C3c3ccc4c(c3)OCO4)o2)c1 (stereo not given) | 50.6 | –
24 | O=C(c1ccc(-c2cccc(C(F)(F)F)c2)o1)N1CCc2c([nH]c3ccccc23)C1c1ccc2c(c1)OCO2 (stereo not given) | 126 | –
25 | Nc1ccc(-c2ccc(C(=O)N3CCc4c([nH]c5ccccc45)C3c3ccc4c(c3)OCO4)o2)cc1 (stereo not given) | 123 | –
26 | COc1ccc(-c2cnc(N3CCc4c([nH]c5ccccc45)C3c3ccc4c(c3)CCO4)nc2)cc1 (stereo in doubt; 8f) | 189 | –
27 | Cc1ccc(-c2cnc(N3CCc4c([nH]c5ccccc45)C3c3ccc4c(c3)OCO4)nc2)cc1 (stereo not given) | 543 | –
28 | COc1ccc(-c2cnc(N3CCc4c([nH]c5ccccc45)C3c3ccc4c(c3)CCO4)nc2)cc1 (stereo in doubt; 15f) | 188 | –
29 | O=C(c1ccc(-c2cccc([N+](=O)[O-])c2)o1)N1CCc2c([nH]c3ccccc23)C1c1ccc2c(c1)OCO2 (stereo not given) | 130 | –
30 | COc1ccc(-c2cnc(N3CCc4c([nH]c5ccccc45)C3c3ccc(OC)c(OC)c3)nc2)cc1 (stereo not given) | > 10000 | –
31 | CN1CCN(C(=O)c2ccc(-c3ccc(C(=O)N4CCc5c([nH]c6ccccc56)C4c4ccc5c(c4)CCO5)o3)cc2)CC1 (stereo not given) | 8.11 | Selectivity (Homo sapiens): 119; Selectivity [3]: > 10000
32 | O=C(O)CCCC(=O)Nc1ccc(-c2ccc(C(=O)N3CCc4c([nH]c5ccccc45)C3c3ccc4c(c3)OCO4)o2)cc1 (stereo not given) | – | IC50 [1]: 100 nM
33 | O=C(c1ccc(-c2ccc(Cl)cc2[N+](=O)[O-])o1)N1CCc2c([nH]c3ccccc23)[C@H]1c1ccc2c(c1)OCO2 | – | IC50 [1]: 67 nM
